# TbMetRS inhib – T. brucei MetRS inhibitors, primary screen, biochemical, luminescence; methionyl-tRNA synthetase (Trypanosoma brucei brucei); purified T. brucei MetRS, ATP depletion, Kinase-Glo luminescence; inhibition, % at 11.9 µM; 360,000 tested, 0.4% active;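 active means inhibition above a per-plate cutoff of the control wells' mean inhibition plus 3 SD, cut at about 5.5% in these data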
#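 Test system: purified T. brucei MetRS enzyme. Also added: ATP, methionine and E. coli bulk tRNA substrates. Compound: 11.9 µM single point. Schedule: 15 min enzyme-compound preincubation, 2 h reaction, 10 min detection, 25 °C. Signal: luciferase luminescence of residual ATP, Kinase-Glo. Evaluation: percent inhibition versus plate control medians. Controls: DMSO wells, low control.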
# NR1D1 modulator – modulators of Rev-erb alpha DNA binding, primary screen, biochemical, FITC-DNA, fluorescence polarization, uHTS | Nuclear receptor subfamily 1 group D member 1 (Homo sapiens), P20393 | Rev-erbα–FITC-DNA binding, 90 min | activity, % at 10 µM | 370,000 tested, 0.79% active | AID 1259318, 2017;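 active means activity above about 14%, limit read from the data; passing the limit was not always enough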
# Target sequence (P20393 whole entry, looked up): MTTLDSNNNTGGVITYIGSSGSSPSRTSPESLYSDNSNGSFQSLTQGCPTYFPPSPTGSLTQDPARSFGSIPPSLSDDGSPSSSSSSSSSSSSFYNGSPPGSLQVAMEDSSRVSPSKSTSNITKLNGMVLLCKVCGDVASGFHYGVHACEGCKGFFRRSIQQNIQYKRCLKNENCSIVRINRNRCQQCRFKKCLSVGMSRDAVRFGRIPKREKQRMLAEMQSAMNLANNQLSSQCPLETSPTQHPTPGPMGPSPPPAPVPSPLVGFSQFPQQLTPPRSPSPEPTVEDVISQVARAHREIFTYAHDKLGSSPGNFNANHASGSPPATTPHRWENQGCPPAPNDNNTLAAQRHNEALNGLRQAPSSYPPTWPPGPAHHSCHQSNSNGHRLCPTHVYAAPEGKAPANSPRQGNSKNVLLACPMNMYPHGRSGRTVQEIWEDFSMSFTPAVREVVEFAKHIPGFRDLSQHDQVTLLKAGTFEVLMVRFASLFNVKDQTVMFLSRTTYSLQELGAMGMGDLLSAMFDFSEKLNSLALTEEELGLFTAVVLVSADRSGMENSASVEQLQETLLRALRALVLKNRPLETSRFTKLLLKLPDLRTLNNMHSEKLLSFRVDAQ
# PG9 Ab binder – binders of HIV-1 gp120 antibody PG9, primary screen, biochemical, TR-FRET; HIV-1 gp120 / PG9 antibody interaction; TR-FRET gp120-PG9 antibody binding; inhibition, % at 6.7 µM; 360,000 tested, 0.43% active; in the data active means inhibition above about 8.5%
# Rin1-Abl PPI inh – inhibitors of Rin1-Abl protein binding, primary screen, biochemical, TR-FRET. Tyrosine-protein kinase ABL1 (Homo sapiens) + Ras and Rab interactor 1 (Homo sapiens), …. inhibition, % at 7.35 µM. 360,000 tested, 0.4% active. AID 588664, 2011; in the data active means inhibition above about 5%, passing the limit was not always enough
# Rev-erbA confirm – modulators of Rev-erb alpha DNA binding, confirmation, biochemical, FITC-DNA, fluorescence polarization, single point. AID 1259319, 2017. shares compounds with NR1D1 modulator. 3,000 tested, 61% active. 90 min. activation, % at 25 µM;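 active means activation at or above a set limit, or at least 3 SD above the negative control mean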
# RORg counter – modulation of RORgamma DNA binding, dose response, counter-screen for Rev-erb alpha modulator project, biochemical, fluorescence polarization, FITC-DNA; purified RORgamma protein-FITC-DNA binding; IC50, µM; 910 tested, 8% active; shares compounds with NR1D1 modulator;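 active means Compounds whose fitted half-maximal concentration for disrupting protein-DNA binding is below 10 micromolar; the record names Rev-erb in its text, so the target is in doubt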
# Numbers stand for hits; i = inactive; nt = no result given; ! = not confirmed by another sample. In the library only some 1.8% were active in any assay of this set; here they are far more common.
SMILES,TbMetRS inhib,NR1D1 modulator,PG9 Ab binder,Rin1-Abl PPI inh,Rev-erbA confirm,others
Cn1nnnc1-c1cc(Br)ccc1NC(=O)c1ccccc1,i,72.4,i,i,46.1,RORg counter=i
Cc1ccc(NC(=O)c2c(C)noc2-c2snnc2C)cc1,i,i,i,i,nt,
Cc1nc(SCc2ccccc2)c2oc3ccccc3c2n1,i,i,i,i,nt,
C=CCn1cc(/C=C/c2cc[n+](C)cc2)c2ccccc21,i,167.9,i,i,143.3,RORg counter=i
CC(=O)N1CCN(c2ccc(OCC3CO[C@](Cn4ccnc4)(c4ccc(Cl)cc4Cl)O3)cc2)CC1 (some centres not stated),nt,i,nt,nt,nt,
CC(=O)c1cc(NC(=O)c2ccc(C)cc2)c(=O)oc1/C=C/N(C)C,i,30.7,i,i,i,
O=S(=O)(NCCc1csc(-c2cccnc2)n1)c1cccs1,i,23.9,i,i,i,
CSc1cc(CS(=O)(=O)c2ccccc2)nc(-c2ccccc2)n1,i,20.2,i,i,28.0,
CCOC(=O)c1sc(NC(=O)CSc2nc(C)cc(C)c2C#N)c(C#N)c1C,i,23.6,i,i,i,
C[C@@H](O)CC#Cc1ccc2oc(=O)c(-n3cc(-c4ccsc4)nn3)cc2c1,i,i,i,i,nt,
CC(C)n1cc(/C=C/c2cc[n+](C)cc2)c2ccccc21,i,209.2,i,i,202.9,RORg counter=i
COc1cc(C(=O)Nc2cccc(-c3nc4cc(C)ccc4o3)c2)cc(OC)c1OC,i,61,i,i,54,RORg counter=i
COc1cccc(NC(=O)CN2C(=O)CSc3ccc(S(=O)(=O)N4CCOCC4)cc32)c1,i,i,i,i,nt,
COc1ccc2c(c1)Sc1ccc(Cl)cc1N2,nt,i,nt,nt,nt,
Cc1ccc(-n2c(SCC(=O)Nc3cc(S(=O)(=O)N4CCOCC4)ccc3Cl)nc3ccccc3c2=O)cc1,i,i,i,i,nt,
COCCNc1nc(NCc2ccccc2)nc2ccsc12,i,i,i,i,nt,
COCc1cc(N2CCNC[C@H]2C)ccc1N1CCN(Cc2ccccc2)[C@H](C)C1,nt,i,i,nt,nt,
Cn1c2ccccc2c(=O)c2cc(C#CC3(O)CCCCC3)ccc21,i,i,i,i,nt,
O=C(CCn1c(=S)[nH]c2cc3c(cc2c1=O)OCO3)NCCc1ccccc1Cl,i,23.2,i,i,13.3,
Cc1ccc(C)c(N2CCN(S(=O)(=O)c3cc4c(cc3Cl)NC(=O)CO4)CC2)c1,i,i,i,i,nt,
O=c1c(Cl)c(N2CCN(S(=O)(=O)c3ccc(F)cc3)CC2)cnn1-c1cccc(Cl)c1,i,27.9,i,i,27.5,
CS(=O)(=O)N(CC(=O)Nc1ccc2c(c1)OCO2)Cc1ccccc1,i,i,i,i,nt,
Cn1nnnc1SCc1nc2ccccc2s1,i,22,i,i,i,
CCOC(=O)c1cnc(SC)nc1Sc1ccccc1Cl,i,i,i,i,nt,
CCCCCCCc1nc2c(=O)n(C)c3ccccc3c2o1,i,i,i,i,nt,
SMILES,TbMetRS inhib,NR1D1 modulator,PG9 Ab binder,Rin1-Abl PPI inh,Rev-erbA confirm,others
O=C(Nc1ccnc(=O)[nH]1)c1sc2ccccc2c1Cl,i,37,i,i,23,
Cc1nc(SCC(=O)Nc2ccc(C)c(F)c2)c2oc3ccccc3c2n1,i,779,i,i,682,
CC(c1nc2ccccc2[nH]1)n1c(=O)c(-c2cccs2)nc2ccccc21 (configuration not stated),i,30.4,i,nt,18.4,
CC(=O)Nc1ccc(S(=O)(=O)c2ccc(NC(C)=O)cc2)cc1,nt,i,nt,nt,nt,
CCN(CC)C(=O)CC[C@H]1CC[C@]2(CCCN(C(=O)C3CCCC3)C2)O1,nt,i,nt,nt,nt,
CCc1c(-c2ccc(OC)cc2)ncn1CCc1ccccc1OC,nt,i,i,nt,nt,
Cc1ccc(C)c(OCCC(=O)NCCc2ccc(Cl)cc2)c1,i,22.7,i,i,26.6,
Cc1ccccc1-n1ncc2c1CC(C)(C)CC2NC(=O)CCN1Cc2ccccc2C1=O (configuration not stated),i,i,i,i,nt,
COc1cc(C=O)c(Br)cc1OCc1ccc(C)cc1,i,18.2,i,i,i,
O=C(Nc1ccc([N+](=O)[O-])cc1)OC1CCS(=O)(=O)C1 (configuration not stated),i,i,i,nt,nt,
CSc1nc(N)nc(SCC(=O)C23CC4CC(CC(C4)C2)C3)c1C#N,i,i,i,i,nt,
COC(=O)[C@]12C[C@H](CC(=O)N3CCCC3)C(=O)N(CCc3ccc(OC)c(OC)c3)C1=C[C@H](C1CCCC1)O[C@@H]2C,nt,i,nt,nt,nt,
Cc1cc(=O)c2c(ccc3c(=O)cc(C)[nH]c32)[nH]1,nt,i,i,nt,nt,
CC/C(=C(/CC)c1ccc(O)cc1)c1ccc(O)cc1,i,31!,i,i,34,
CC(NC(=O)CSc1nnc(-c2cc3cc(Cl)ccc3o2)n1C)c1ccccc1 (configuration not stated),i,i,i,i,nt,
COC(=O)c1sc(NC(=S)NC(=O)c2cc(OC)c(OC)c(OC)c2)nc1C,i,57,i,i,i,
CCOc1cccc(-c2nnc3sc(-c4cc(OC)c(OC)c(OC)c4)nn23)c1,i,i,i,i,nt,
Cc1cccc(NC(=O)C(C)Sc2nnc(-c3cccnc3)o2)c1 (configuration not stated),i,i,i,i,nt,
COc1ccc(-c2c(C#N)c(SCC(N)=O)nc3c2CCCC3)cc1,i,67.6,i,i,37.3,RORg counter=i
Cc1cccc(C)c1-n1nnnc1C(c1ccnc2ccccc12)N1CCN(C/C=C/c2ccccc2)CC1 (configuration not stated),i,i,i,i,nt,
COc1ccc(NC(=O)c2cnc(SCC(=O)NCCc3ccccc3)n(C)c2=O)cc1,i,i,i,i,nt,
Cc1cc(C(F)(F)F)n(-c2nc(C(=O)Nc3cccnc3)cs2)n1,i,i,i,i,nt,
Cn1cc(SCC(=O)NCC2CCCO2)c2ccccc21 (configuration not stated),i,29.6,i,i,i,
CCc1c(Cc2cccc(F)c2)ncn1CCc1ccccc1OC,nt,i,i,nt,nt,
Cn1c2ccccc2c(=O)c2cc(C#Cc3ccsc3)ccc21,i,21.5,i,i,i,
